Source: ChEMBL document CHEMBL3102698, “New highly toxic bile acids derived from deoxycholic acid, chenodeoxycholic acid and lithocholic acid” (Bioorg Med Chem, 2014)
Calls of active or inactive are those of the source. The rule behind the calls is not given here.

Legend:
[1] = Cytotoxicity against human HT1080 cells assessed as cell viability after 24 hrs by MTT assay; type: functional, cell-based; details: HT-1080, 24 h
How it was run: (§1)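 Cells grown to 70% confluence (Caco-2 seeded 8 × 10^3/well, HT1080 12 × 10^4/well), serum-starved 1 h, then exposed 24 h serum-free to 0.1-1000 µM (DMSO ≤0.5%). MTT 0.5 mg/mL added for 3 h at 37 °C; formazan dissolved in DMSO, OD read at 540 nm. Viability taken as % of untreated OD. IC50 fitted from eight concentration levels, at least three experiments in triplicate.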

Caco-2 [2] = test: Cytotoxicity against human Caco2 cells assessed as cell viability after 24 hrs by MTT assay; type: functional, cell-based; details: Caco-2, 24 h; how it was run: as §1
Caco-2 [3] = test: Induction of necrosis in human Caco2 cells at 50 to 100 uM after 24 hrs by annexin V-FITC/propidium iodide staining-based flow cytometric analysis; type: functional, cell-based
How it was run: (§2)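 Cells grown to 80% confluence, exposed 24 h in serum-free medium, with vehicle-only controls. Harvested cells washed and resuspended in binding buffer, then stained with annexin V-FITC and propidium iodide 15 min at rt in the dark. Read by flow cytometry within 5 min. Annexin V−/PI+ cells scored necrotic and annexin V+ cells apoptotic; quadrant percentages reported.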

HT-1080 [4] = test: Induction of necrosis in human HT1080 cells at 50 to 100 uM after 24 hrs by annexin V-FITC/propidium iodide staining-based flow cytometric analysis; type: functional, cell-based; how it was run: as §2
Caco-2 [5] = test: Cytotoxicity against human Caco2 cells assessed as cell viability at 100 uM after 24 hrs by MTT assay in presence of antioxidant N-acetyl cysteine; type: functional, cell-based
How it was run: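 Caco-2 grown to 70% confluence, serum-starved 1 h, then treated 24 h serum-free with compound plus 1 mM NAC; DMSO vehicle at most 0.5%. MTT 0.5 mg/mL for 3 h at 37 °C, formazan dissolved in DMSO, OD 540 nm. Viability expressed as % of untreated cells; n = 3.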

[6] = Cytotoxicity against human HET-1A cells; type: cell-based
Caco-2 [7] = test: Induction of apoptosis in human Caco2 cells at 3.125 to 100 uM after 24 hrs by annexin V-FITC/propidium iodide staining-based flow cytometric analysis; type: functional, cell-based
How it was run: (§3)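 Caco-2 or HT1080 grown to 80% confluence, then treated 24 h in serum-free medium (vehicle controls run in parallel) at seven concentrations. Cells collected, washed and resuspended in binding buffer, stained with annexin V-FITC plus propidium iodide for 15 min at rt in the dark, and analysed within 5 min. Quadrants scored: annexin+/PI− early apoptotic, double-positive late apoptotic, PI+ only dead.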

HT-1080 [8] = test: Induction of apoptosis in human HT1080 cells at 3.125 to 100 uM after 24 hrs by annexin V-FITC/propidium iodide staining-based flow cytometric analysis; type: functional, cell-based; how it was run: as §3
Caco-2 [9] = test: Cytotoxicity against human Caco2 cells assessed as cell viability at 50 uM after 24 hrs by MTT assay relative to control; type: functional; details: Caco-2, 24 h, read-out: Activity
Caco-2 [10] = test: Induction of ROS production in human Caco2 cells at 10 uM after 0.5 to 24 hrs by 2',7'-dichlorfluorescein-diacetate staining-based fluorescence assay; type: functional, cell-based
How it was run: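 Caco-2 at 70-80% confluence exposed in serum-free medium for 30 min or 24 h (compounds 10 µM, natural bile acids 100 µM). Medium then replaced with 100 µM 2',7'-dichlorofluorescein diacetate for 30 min at 37 °C, cells washed with PBS, fluorescence read at ex 490/em 530 nm. Signal expressed relative to vehicle and corrected for MTT viability; n = 3.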

Caco-2 [11] = test: Cytotoxicity against human Caco2 cells assessed as cell viability at 10 uM after 24 hrs by MTT assay in presence of antioxidant N-acetyl cysteine; type: functional, cell-based
How it was run: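 MTT viability run on Caco-2 with and without 1 mM N-acetyl cysteine co-incubation. Compounds at 10 µM, natural bile acids at 100 µM, 24 h serum-free after 1 h serum starvation. MTT 0.5 mg/mL for 3 h at 37 °C, then DMSO solubilisation and OD at 540 nm, expressed as % of untreated; n = 3.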

HT-1080 [12] = test: Induction of necrosis in human HT1080 cells up to 500 uM after 24 hrs by annexin V-FITC/propidium iodide staining-based flow cytometric analysis; type: functional, cell-based; how it was run: as §2
Caco-2 [13] = test: Induction of necrosis in human Caco2 cells up to 500 uM after 24 hrs by annexin V-FITC/propidium iodide staining-based flow cytometric analysis; type: functional, cell-based; how it was run: as §2
HT-1080 [14] = test: Induction of necrosis in human HT1080 cells at 3.125 to 100 uM after 24 hrs by annexin V-FITC/propidium iodide staining-based flow cytometric analysis; type: functional, cell-based; how it was run: as §3

Compound | IC50 [1] | IC50 (Caco-2 [2]) | further results
C[C@H](CCC(=O)NC1CCCCC1)[C@H]1CC[C@H]2[C@@H]3CC[C@@H]4C[C@@H](N=[N+]=[N-])CC[C@]4(C)[C@H]3CC[C@]12C | > 1000 µM | > 1000 µM | –
CCCNC(=O)CC[C@@H](C)[C@H]1CC[C@H]2[C@@H]3CC[C@@H]4C[C@@H](N=[N+]=[N-])CC[C@]4(C)[C@H]3CC[C@]12C | > 200 µM | > 1000 µM | –
C[C@H](CCC(=O)NCc1ccccc1)[C@H]1CC[C@H]2[C@@H]3CC[C@@H]4C[C@@H](N=[N+]=[N-])CC[C@]4(C)[C@H]3CC[C@]12C | > 100 µM | > 100 µM | –
C[C@H](CCC(=O)O)[C@H]1CC[C@H]2[C@@H]3CC[C@@H]4C[C@H](O)CC[C@]4(C)[C@H]3CC[C@]12C [LITHOCHOLIC ACID] | 23 µM | 56 µM | Activity (Caco-2 [3]): Active; Activity (HT-1080 [4]): Active; Activity (Caco-2 [5]): inactive
C[C@H](CCC(=O)NC1CC1)[C@H]1CC[C@H]2[C@@H]3CC[C@@H]4C[C@@H](N=[N+]=[N-])CC[C@]4(C)[C@H]3CC[C@]12C | > 100 µM | > 100 µM | –
C[C@H](CCC(N)=O)[C@H]1CC[C@H]2[C@@H]3CC[C@@H]4C[C@@H](N=[N+]=[N-])CC[C@]4(C)[C@H]3C[C@H](O)[C@]12C | 3.6 µM | 10.7 µM | –
C[C@H](CCC(=O)O)[C@H]1CC[C@H]2[C@@H]3[C@H](O)C[C@@H]4C[C@H](N=[N+]=[N-])CC[C@]4(C)[C@H]3CC[C@]12C | 26.2 µM | 43.7 µM | –
CC(=O)O[C@@H]1C[C@@H]2C[C@@H](N=[N+]=[N-])CC[C@]2(C)[C@H]2CC[C@]3(C)[C@@H]([C@H](C)CCC(=O)O)CC[C@H]3[C@H]12 | – | 15.6 µM | –
C[C@H](CCC(N)=O)[C@H]1CC[C@H]2[C@@H]3CC[C@@H]4C[C@H](O)CC[C@]4(C)[C@H]3C[C@H](O)[C@]12C | – | – | EC50 [6]: 39 µM
C[C@H](CCC(=O)O)[C@H]1CC[C@H]2[C@@H]3CC[C@@H]4C[C@@H](N=[N+]=[N-])CC[C@]4(C)[C@H]3CC[C@]12C | 21.3 µM | > 250 µM | Activity (Caco-2 [7]): Active; Activity (HT-1080 [8]): Active
CC(=O)O[C@@H]1C[C@@H]2C[C@@H](N=[N+]=[N-])CC[C@]2(C)[C@H]2CC[C@]3(C)[C@@H]([C@H](C)CCC(N)=O)CC[C@H]3[C@H]12 | – | 5.5 µM | –
CCCNC(=O)CC[C@@H](C)[C@H]1CC[C@H]2[C@@H]3CC[C@@H]4C[C@@H](N=[N+]=[N-])CC[C@]4(C)[C@H]3C[C@H](O)[C@]12C | 6.3 µM | – | viability at 50 µM (Caco-2 [9]): 60%; Activity (Caco-2 [10]): Active
C[C@H](CCC(=O)NC1CC1)[C@H]1CC[C@H]2[C@@H]3CC[C@@H]4C[C@H](N=[N+]=[N-])CC[C@]4(C)[C@H]3C[C@H](O)[C@]12C | 5.7 µM | 2.3 µM | Activity (Caco-2 [11]): inactive
C[C@H](CCC(=O)NC1CC1)[C@H]1CC[C@H]2[C@@H]3CC[C@@H]4C[C@@H](N=[N+]=[N-])CC[C@]4(C)[C@H]3C[C@H](O)[C@]12C | 1.9 µM | 6.3 µM | Activity (Caco-2 [11]): inactive; Activity (HT-1080 [8]): Active
C[C@H](CCC(=O)O)[C@H]1CC[C@H]2[C@@H]3[C@@H](O)C[C@@H]4C[C@H](O)CC[C@]4(C)[C@H]3CC[C@]12C | – | – | Activity (Caco-2 [5]): inactive
C[C@H](CCC(=O)O)[C@H]1CC[C@H]2[C@@H]3CC[C@@H]4C[C@@H](N=[N+]=[N-])CC[C@]4(C)[C@H]3C[C@H](O)[C@]12C | – | – | EC50 [6]: 97 µM
C[C@H](CCC(=O)O)[C@H]1CC[C@H]2C3=CC[C@@H]4C[C@H](O)CC[C@]4(C)[C@H]3CC[C@]12C | – | > 100 µM | –
C[C@H](CCC(=O)NC1CCCCC1)[C@H]1CC[C@H]2[C@@H]3CC[C@@H]4C[C@@H](N=[N+]=[N-])CC[C@]4(C)[C@H]3C[C@H](O)[C@]12C | > 100 µM | > 1000 µM | –
C[C@H](CCC(N)=O)[C@H]1CC[C@H]2C3=CC[C@@H]4C[C@H](O)CC[C@]4(C)[C@H]3CC[C@]12C | – | > 100 µM | –
C[C@H](CCC(=O)NC1CC1)[C@H]1CC[C@H]2[C@@H]3[C@H](O)C[C@@H]4C[C@@H](N=[N+]=[N-])CC[C@]4(C)[C@H]3CC[C@]12C | 3.2 µM | 7.6 µM | Activity (Caco-2 [11]): inactive; Activity (Caco-2 [10]): Active
CC(=O)O[C@@H]1C[C@@H]2C[C@@H](N=[N+]=[N-])CC[C@]2(C)[C@H]2CC[C@]3(C)[C@@H]([C@H](C)CCC(=O)NC4CC4)CC[C@H]3[C@H]12 | – | 6.2 µM | –
C[C@H](CCC(=O)NCc1ccccc1)[C@H]1CC[C@H]2[C@@H]3CC[C@@H]4C[C@@H](N=[N+]=[N-])CC[C@]4(C)[C@H]3C[C@H](O)[C@]12C | > 500 µM | > 1000 µM | Activity (Caco-2 [10]): Active
C[C@H](CCC(N)=O)[C@H]1CC[C@H]2[C@@H]3CC[C@@H]4C[C@H](N=[N+]=[N-])CC[C@]4(C)[C@H]3C[C@H](O)[C@]12C | 10 µM | 12.6 µM | Activity (Caco-2 [11]): inactive; Activity (Caco-2 [10]): Active
C[C@H](CCC(=O)O)[C@H]1CC[C@H]2[C@@H]3[C@H](O)C[C@@H]4C[C@H](O)CC[C@]4(C)[C@H]3CC[C@]12C [CHENODIOL] | 130 µM | 106 µM | Activity (HT-1080 [12]): inactive; Activity (Caco-2 [13]): inactive
C[C@H](CCC(N)=O)[C@H]1CC[C@H]2[C@@H]3CC[C@@H]4C[C@@H](N=[N+]=[N-])CC[C@]4(C)[C@H]3CC[C@]12C | 13.1 µM | > 500 µM | Activity (HT-1080 [14]): Active
C[C@H](CCC(=O)NC1CC1)[C@H]1CC[C@H]2C3=CC[C@@H]4C[C@H](O)CC[C@]4(C)[C@H]3CC[C@]12C | – | 9.5 µM | –
C[C@H](CCC(N)=O)[C@H]1CC[C@H]2[C@@H]3[C@H](O)C[C@@H]4C[C@@H](N=[N+]=[N-])CC[C@]4(C)[C@H]3CC[C@]12C | 6.9 µM | 9.8 µM | Activity (Caco-2 [11]): inactive; Activity (Caco-2 [10]): Active
C[C@H](CCC(=O)O)[C@H]1CC[C@H]2[C@@H]3[C@H](O)C[C@@H]4C[C@@H](N=[N+]=[N-])CC[C@]4(C)[C@H]3CC[C@]12C | 23.6 µM | 40.3 µM | –
